Measurements: the RNAGym collection of RNA variant scans (doi:10.1126/science.aae0568)
Fewer inactive variants are shown than the library holds.

B1: tRNA (parent)
chain: GUUCCGUUGGCGUAAUGGUAACGCGUCUCCCUCCUAAGGAGAAGACUGCGGGUUCGAGUCCCGUACGGAACG

Variants of: B1
Test: yeast fitness relative to wild type (ratio to wild type); higher = fitter; tRNA-Arg(CCU), competitive growth, 37 C, YPD
In short: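 Variants of the tRNA-Arg(CCU) gene, chemically synthesised with a 3% per-site mutation rate at 69 sites, were placed at the native genomic locus in Saccharomyces cerevisiae. The pooled strains were competed in YPD at 37°C for 24 hours in six parallel replicates. Gene amplicons from the start population and from each end population were read by 100-nucleotide paired-end sequencing. Darwinian fitness relative to wild type came from changes in genotype frequencies; genotypes needed ≥ 100 starting reads, and estimates < 0.5 were set to 0.5.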

Variant	yeast fitness
C49A G56C G67A	≤ 0.5
G50A G67C	0.743
G50A G67A	0.818
G50A A70G	1.06
G50A A70U	0.805
G48A A70G	1.12
C49G G52A	0.898
C49U C62U G67A	0.573
G48C A57G A69U	0.562
C49G G67C	0.84
U47C G52A G63A	≤ 0.5
G48A U54C	0.929
C49U U53A C66U A70U	≤ 0.5
C49G	0.99
C49A	0.759
C49U	0.995
U47C G50A	0.99
G50A G56A A69C	0.706
G50A C55A	0.702
C49U C66A	0.815
C49U C66G	0.752
C49U C66U	0.968
U47C C66U	0.963
G48C G50C	0.68

Variant	yeast fitness
G48A C60G A70C	≤ 0.5
C49U G52C	0.547
U47C U59A A65C A70C	≤ 0.5
C49A U64C	0.86
U47G U59A C66A A70C	≤ 0.5
C49U C55U G58A	≤ 0.5
G48A C66G A70G	0.632
U47C U53C A57C	≤ 0.5
U47C U53A	0.604
G50A G52U G67C	≤ 0.5
C49G A57U C61G	0.516
U47G C49U	0.682
U47G C49A	0.68
C49U U54C C66G	≤ 0.5
G50C C60A	≤ 0.5
C49U G58C	1
U47G C60U	0.548
U47G C60G	0.675
C49G C66A G67U	≤ 0.5
G50C C66A	0.657
G50C C66U	0.596
C49U U59A	0.852
C49U U59G	0.904
G48A U59C	0.934

Variant	yeast fitness
C49A C66U	0.641
C49G G52A A69U	0.542
G50A G52A	0.688
G48A C49U	0.97
G48C U64A	0.946
G48C U64C	1.08
U47G G51A	0.588
G48C G52C G63C	≤ 0.5
G50A G56C G63A	0.561
G50A U54A	0.705
G48C U53A C61U	0.517
G50C G51A C62U	≤ 0.5
G50A C62A G68A	≤ 0.5
G48C C49U C60A A65U	≤ 0.5
G48A G50C	1.07
C49G G56A A65C	0.543
G48A G58C	0.979
U47C G56A	0.999
C49A A70U	0.714
G48A C61U A70C	0.989
G50A U59G	0.846
G50A U59C	0.863
C49A A57U A70C	0.518
C49A G50A C62U	0.637

Variant	yeast fitness
G48A G56A	1.02
G48C C55U	0.668
G48C C55A	0.703
G48C C55G	0.78
G48A G58C C66U	0.714
G50C C62G	0.965
G50C C62U	0.963
C49U A69C	1.01
G50A G68C	0.635
G48A G56C C62U	0.65
U47C U59A G63C	0.58
C49U A57C	0.78
G48A A65C	0.901
C49A C60G A70U	≤ 0.5
G50C	0.844
G50A	1
C49G C66G	0.647
C49G C66U	0.781
C49G C61A	0.808
C49G C61U	0.719
G48A A57G	0.972
C49G G50A U59G	≤ 0.5
G48C C49A U53A G56A G58C	0.611
G50C A70U	0.875

Variant	yeast fitness
G50C A70G	0.681
C49G C60U A65C	≤ 0.5
C49U A65G	0.942
G48C A57C	0.594
U47C C61U	0.888
U47C C60A C61G A69U	≤ 0.5
G48A C55G C62U	≤ 0.5
G50A C55A C66A	0.543
C49A G63U U64C	≤ 0.5
G48C U59A	0.785
C49G C60U A69G	≤ 0.5
U47C G48C	0.797
U47C G63C C66U	≤ 0.5
G50C A57U C61A	≤ 0.5
C49A U53A U59C C61A	≤ 0.5
U47C C55U G68C	0.517
C49G U54G A69U	≤ 0.5
C49U G51C G68A	≤ 0.5
U47G A57G	0.7
U47G A57U	≤ 0.5
G50A C62A C66G	≤ 0.5
G48C G67U A69C	0.507
C49U C62A	0.787
C49U C62U	0.869

Variant	yeast fitness
U47C U59A	0.961
G48C G51C U53A C66A	≤ 0.5
G48A A57U A65U C66A	≤ 0.5
C49A G56A	0.831
C49U U54C	0.864
C49U U54A	0.736
U47C A57U A65U	0.567
G48C G52C C62G	≤ 0.5
G48A G52C U54C C66U	≤ 0.5
G48C C49G	0.621
U47G C66G	0.517
U47G C66U	0.691
U47G G63A	0.561
G50C C61U C62U A69U	≤ 0.5
C49U U64A	0.753
C49U U64C	0.921
C49G G63A C66U	0.524
G48A C60U	0.847
G48A C60A	0.695
U47C C66U A70U	0.548
G48C A65U	0.75
G48C A65G	1.01
C49A A65G	0.625
C49A A65U	0.962

Variant	yeast fitness
G48A C61A A65C	≤ 0.5
G50A G56A	1.04
G50A G56C	0.635
C49A G67A	0.579
C49G U54A G68U A69U	0.566
G48A C61A G68U	0.561
C49G G63C	0.967
C49G G63A	0.86
C49U U59A C61A	≤ 0.5
U47C A69U	1.08
C49G G68A	0.953
C49G G68C	0.704
G48A C62G A69U	1.03
C49U G56C A70C	≤ 0.5
C49U G51C	0.756
C49U G51A	0.737
C49G A57U G63A G67A	≤ 0.5
C49G G56A	0.838
U47G G50C	≤ 0.5
C49U G56U	0.677
C49U G56C	0.58
C49U G56A	1.03
G48C U64C G67C	≤ 0.5
